# Bioassay records from PubChem.
# An excerpt weighted towards active compounds, which were near 3.7% of everything screened.
# KCNQ1 inh: inhibitors of human KCNQ1 potassium channel | 310,000 tested, 1.3% active | B-score at 10 µM | P51787 | CHO-K1 KCNQ1, FluxOR thallium flux fluorescence; hits give high values;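 active = compounds whose thallium flux B-score, printed positive for inhibition, exceeds three library SD while starting fluorescence stays within three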;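 note: channel opened by potassium depolarization with thallium stimulus after 20 min compound exposure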
# KCNK9 block: human KCNK9 channel inhibition. Q9NPC2. HEK293 KCNK9, FluxOR thallium flux fluorescence; hits give low values. B-score at 10 µM. 310,000 tested, 1.2% active. AID 488922;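 active = ratio B-score over 3 SD below the library mean, with starting fluorescence within 5 SD of its mean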;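 note: negative B-score means less thallium flux so channel inhibition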
# Target sequence (Q9NPC2 whole entry, looked up): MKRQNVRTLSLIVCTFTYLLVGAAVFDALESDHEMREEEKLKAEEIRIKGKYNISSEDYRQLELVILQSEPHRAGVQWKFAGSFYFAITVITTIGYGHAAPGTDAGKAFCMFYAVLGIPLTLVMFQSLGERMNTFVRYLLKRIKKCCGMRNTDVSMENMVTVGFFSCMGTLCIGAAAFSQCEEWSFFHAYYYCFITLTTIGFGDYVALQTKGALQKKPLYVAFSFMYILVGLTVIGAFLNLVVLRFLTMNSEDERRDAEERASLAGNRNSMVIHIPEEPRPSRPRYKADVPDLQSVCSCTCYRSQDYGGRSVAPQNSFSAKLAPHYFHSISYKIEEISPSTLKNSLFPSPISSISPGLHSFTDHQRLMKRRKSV
# KCNQ1 pot: human KCNQ1 channel potentiation or activation | P51787 | CHO-K1 KCNQ1, thallium flux FluxOR fluorescence; hits give high values | B-score at 10 µM | 310,000 tested, 0.35% active;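 active = fluorescence ratio B-score, a plate-corrected score, at least three library SD, with initial intensity B-score within 5 SD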
#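 Assay system: CHO-K1 cells stably expressing KCNQ1; Medium: assay buffer with matched DMSO; Also added: K+/Tl+ depolarizing stimulus; Dosing: single dose; Timing: dye 90 min, compound 20 min, room temperature; Measured by: kinetic FluxOR thallium fluorescence, 10-s 1-Hz baseline, 110-s post-stimulus read; Read-out: peak-minus-minimum fluorescence over initial fluorescence, negative-control normalized, B-scored.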
# hERG rescue: compounds protecting human hERG from proarrhythmic drug block | Q12809 | CHO-hERG, FluxOR thallium flux, dofetilide IC70 present | activation (rescue from dofetilide block), less the hit threshold, % at 10 µM | 310,000 tested, 0.51% active | AID 1511;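 active = activation above the mean of controls blocked by dofetilide plus 5 SD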;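 note: thallium influx through hERG after potassium depolarization seen as dye fluorescence rise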
# Kir21 inh: Kir2.1 (mouse) channel inhibition; HEK293-Kir2.1, FluxOR thallium flux fluorescence; hits give low values; B-score at 10 µM; AID 1672; 310,000 tested, 0.85% active;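 active = fluorescence ratio B-score at or below minus 3 SD of library scores, with starting-brightness B-score within 2 SD, cut at about -4.2 in these data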;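 note: channel flux triggered by added potassium and thallium sulfate stimulus; B-score of peak minus minimum fluorescence over baseline after thallium stimulus; more negative B-score means stronger Kir2.1 block with less thallium influx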
# KCNK3 inh: human KCNK3 channel inhibition, primary screen. 340,000 tested, 0.84% active. O14649. CHO-KCNK3 thallium flux, FluxOR fluorescence; hits give low values. B-score at 10 µM;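 active = B-score under library mean minus 4 SD, starting fluorescence ratio at most library mean plus 5 SD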;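 note: more negative B-score means stronger inhibition of thallium flux through KCNK3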
# * = called active by the depositor; i = inactive; nt = no result given.
SMILES,KCNQ1 inh,KCNK9 block,KCNQ1 pot,hERG rescue,Kir21 inh,KCNK3 inh
O=C(CCSc1nnc(-c2ccco2)o1)N1CCOCC1,i,i,i,5.7*,-0.37,i
Clc1ccc(OCCn2ccnc2)c(Cl)c1,i,i,i,-7,-2.5,i
CC(=O)OCCN(C)c1cc(SC(C)C)c2nonc2c1[N+](=O)[O-],i,i,i,7.4*,-0.2,i
CC12CCC(C(=O)N(CSC(=S)N/N=C\c3ccccc3Cl)C1=O)C2(C)C (configuration not stated),i,i,35*,-6,-0.14,i
CCCCN(CCCC)S(=O)(=O)c1ccc(NC(=O)c2ccc([N+](=O)[O-])cc2Cl)cc1,7*,i,i,-7,-3.5,i
O=C(N/N=C/c1c(O)ccc2ccccc12)Nc1ccccc1,6*,i,i,-9,0.71,i
CCC1CCCCN1Cc1ccc(OC)c(C)c1C (configuration not stated),i,i,i,5.3*,-0.74,i
CC1c2cccn2CCN1S(=O)(=O)c1ccccc1 (configuration not stated),nt,nt,nt,nt,nt,i
C/C(=N/NC(=O)C(O)(c1ccccc1)c1ccccc1)c1ccc([N+](=O)[O-])o1,i,i,i,-25,-0.01,i
O=C(CNC(=O)C12CC3CC(CC(C3)C1)C2)OCc1cc(=O)n2cc(Br)ccc2n1,i,i,i,6.1*,-0.45,i
Cc1ccc(S(=O)(=O)N2CCOCC2)cc1NC(=O)COC(=O)CNC(=O)c1ccc(C(C)(C)C)cc1,i,i,i,-9,-0.02,i
O=C(Oc1ccc(Br)cc1C(=S)N1CCCC1)c1ccccc1Cl,i,-8*,i,-5,-0.98,i
O=C1c2cccc3cccc(c23)C(=O)C1(O)O,i,i,i,8.0*,-0.64,i
O=C(CSc1ncnc2c1cnn2-c1ccc(Cl)cc1)NCc1ccc2c(c1)OCO2,i,i,i,4.7*,0.15,i
Cn1c(SC/C=C/c2ccccc2)nnc1-c1cccs1,i,i,i,-16,-1.2,i
Cc1ccc(-c2cc(-c3ccc(F)cc3)c(C#N)c(N)n2)o1,i,i,i,-12,-2.2,i
C=C[C@@H](C)N(Cc1ccc(OC)cc1)S(=O)(=O)N(Cc1ccccc1)[C@H](C=C)C(C)C,nt,nt,nt,nt,nt,i
CNC(=O)CSc1nnc(-c2ccco2)n1-c1ccc(C)cc1,i,i,i,48*,1.1,i
COCCNC(=O)c1cc(-c2ccccc2C)nn1CC1CC(c2cccnc2)=NO1 (configuration not stated),nt,nt,nt,nt,nt,i
CCCc1ccc2oc(C(=O)N3CCN(CCC(N)=O)CC3)c(C)c2c1,i,i,i,-5,2.1,i
COc1ccc2ccc(O)c(CN(C)CC(=O)Nc3ccccc3C(F)(F)F)c2c1,i,i,i,-10,-0.65,i
Cc1ccc2oc(-c3cccc(NC(=S)NC(=O)c4cccs4)c3)nc2c1,i,i,i,-6,0.68,i
COc1ccc(C(C[N+](=O)[O-])c2c(-c3ccccc3)cc3ccccn23)cc1 (configuration not stated),8*,i,i,-11,1.9,i
Cc1cc(C)c(C#N)c(SCC(=O)N(C)C2CCCCC2)n1,i,i,i,-11,-0.22,i
Clc1ccc(CN2CCC(c3nc4ccc(Cl)cc4[nH]3)CC2)cc1,i,i,i,-13,-8*,i
SMILES,KCNQ1 inh,KCNK9 block,KCNQ1 pot,hERG rescue,Kir21 inh,KCNK3 inh
O=C(NC(=S)N1CCCC(C(F)(F)F)C1)c1ccc(F)cc1 (configuration not stated),i,i,13*,11*,0.59,i
CC(=O)c1c(C)nn(-c2ccccc2)c1C,i,i,i,-11,-0.64,i
O=C(C1CC1)N1CCC(C(O)(c2ccccc2)c2ccccc2)CC1,i,i,i,-17,-0.06,i
Cc1cc(C(=O)COC(=O)c2cccnc2Cl)c(C)n1C,nt,nt,nt,nt,nt,i
C=CCn1c(=S)[nH]c2ccc(Br)cc2c1=O,i,i,19*,10*,0.02,i
O=C(Cc1ccc(Cl)cc1)Nc1cccc(-c2nnc(-c3ccco3)o2)c1,i,i,i,-1,-0.35,i
CC(C)(C)C(=O)OCCNc1nc(-c2ccccc2)nc2ccccc12,i,i,i,-11,-0.04,i
